Assay outcomes as filed in PubChem BioAssay.
PERK inh – blocks human PERK kinase. Q9NZJ5. CHO PERK-DD fusion, SEAP luminescence translation reporter. inhibition, % at 5.6 µM. hit rate 0.17% among 220,000;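 active = inhibition above the mean inhibition of all tested compounds plus 3 SD, set separately per screening campaign, cut at about 2.9% in these data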;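 also: PERK kinase domain activated by AP20187 dimerizer at 100 nM; 0% = DMSO with dimerizer and 100% = rapamycin at 8.4 µM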
Mdm2 ligase inh – Mdm2 E3 ligase (human) inhibition; signal enhancement, % at 5 µM; hit rate 0.11% among 210,000; Q00987; AID 1230; cell-based MDM2 ubiquitination luciferase reporter, 2 h; 0 = plate control, 100 = twice control, blank-subtracted;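 active = signal enhancement of 30% or more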;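 also: luminescence tracks abundance of the self-degrading MDM2-luciferase fusion protein; higher signal means inhibition of MDM2 E3 ligase activity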
Target sequence (Q00987 whole entry, looked up, the tested form may be a part): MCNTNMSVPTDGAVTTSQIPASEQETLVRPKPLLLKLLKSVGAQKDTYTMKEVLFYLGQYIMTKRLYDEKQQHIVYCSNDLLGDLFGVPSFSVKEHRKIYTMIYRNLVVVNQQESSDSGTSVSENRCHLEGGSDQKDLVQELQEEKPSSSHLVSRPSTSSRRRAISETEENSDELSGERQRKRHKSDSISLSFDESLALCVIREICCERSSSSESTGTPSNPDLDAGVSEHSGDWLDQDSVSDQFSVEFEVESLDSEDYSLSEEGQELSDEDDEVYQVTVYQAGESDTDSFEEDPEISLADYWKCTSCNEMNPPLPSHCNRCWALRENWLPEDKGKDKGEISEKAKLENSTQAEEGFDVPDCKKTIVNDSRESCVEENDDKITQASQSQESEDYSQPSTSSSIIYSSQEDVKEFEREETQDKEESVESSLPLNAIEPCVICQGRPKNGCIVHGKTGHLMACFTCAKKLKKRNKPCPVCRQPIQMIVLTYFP
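Assay system: mammalian cells stably expressing self-ubiquitinating, self-degrading MDM2 E3–luciferase fusion. Quantity: 2000 cells in each well. Medium: DMEM culture medium. Compound dosing: single-point 5 µM. Timing: cell settling 4 h, compound treatment 2 h, both 37 °C. Technique: luciferase luminescence. Read-out basis: percent signal gain over controls, blank-subtracted. Benchmarks: plate controls and plate blanks.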
AHR act – activators of human aryl hydrocarbon receptor. P35869. AHR-responsive luciferase reporter cells, luminescence. activation, % at 5 µM. hit rate 2.5% among 320,000. AID 2796; in the data active = activation above about 47%;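 also: 0% = vehicle wells and 100% = reference agonist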
APP 5'UTR act – activates APP 5'UTR luciferase reporter; hit rate 1% among 190,000; activation, % at 2 µM; SH-SY5Y APP 5'UTR luciferase reporter, luminescence; zero percent = DMSO vehicle wells;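 active = activation above a set limit, based on mean plus 3 SD of controls, cut at about 140% in these data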
STAT1 activator – STAT1 signaling activation; NIH 3T3 STAT1-luciferase reporter, IFN-gamma, luminescence; 100% = IFN-gamma alone, no compound; activation (% of control), % at 5.5 µM; hit rate 2.6% among 200,000; AID 932;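 active = activation above the screen-wide mean activation plus 3 SD, cut at about 130% in these data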;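 also: raw ratio to IFN-gamma control signal so 100% means no change and 0% no light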
NF-kB neuron act – NF-kB expression increase, human neuronal cells; NF-kB reporter expression; active compounds read high; fold change at 12.5 µM; hit rate 1.6% among 190,000; in the data active = fold change above about 3.3
AHR act confirm – human AHR activation, confirmation | shares compounds with AHR act | human cells, AHR-responsive luciferase reporter, luminescence | activation, % at 9 µM | hit rate 87% among 2,300; in the data active = activation above about 49%;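 also: HepG2 hepatoma cells carrying a DRE-driven firefly luciferase reporter; 0% = vehicle wells and 100% = reference agonist wells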
PXR counter – PXR activation, counter-screen for AHR activators. shares compounds with AHR act. cell-based PXR reporter, luciferase luminescence. activation, % at 11.6 µM. hit rate 88% among 2,300. AID 434939; in the data active = activation above about 11%;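 also: human hepatoma DPX-2 cells expressing full-length human PXR; 0% = DMSO and 100% = reference agonist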
* hit, by the source's call; / = not tested or not shown. Compounds with a hit are over-represented: about 4.5% of the library has one in this group of screens.

SMILES | PERK inh | Mdm2 ligase inh | AHR act | APP 5'UTR act | STAT1 activator | NF-kB neuron act | AHR act confirm | PXR counter
CC(=O)N(c1ccc(Cl)cc1)c1nc(C)cc(C)c1C#N | -0.2 | -7.5 | 101.7* | 0.9 | 97.5 | 1.14 | 112.2* | 109.7*
Cc1nnc(NC(=O)C2=COCCO2)s1 | / | / | 1.0 | / | / | / | / | /
O=C(CN1C(=O)/C(=C\c2ccc(F)cc2)Oc2ccccc21)NCc1ccco1 | 0.7 | -9.7 | 25.3 | -13.7 | 84.3 | 1.16 | / | /
O=C(CCn1c(=O)sc2ccccc21)Nc1nc2ccccc2s1 | 0.4 | -13.2 | 106.2* | 11.2 | 96.8 | 1.23 | 44.2 | 97.8*
COc1cccc(C(=O)Nc2ccc3[nH]ncc3c2)c1OC | / | / | 92.5* | / | / | / | 67.5* | 12.3*
COc1cc(NC(=O)COC(=O)c2nc3nc(C)cc(C)n3n2)cc(OC)c1 | 0.0 | -11.8 | 4.7 | -13.9 | 103.9 | 1.01 | / | /
Cc1ccc(N=Nc2c(O)[nH]c3ccc(F)cc23)cc1 | 0.3 | -11.6 | 113.9* | / | / | / | 129.0* | 21.7*
CC(=O)Nc1ccc2nc(NC(=O)c3ccco3)sc2c1 | / | / | 119.2* | / | / | / | 65.7* | 18.5*
N#C/C(=C/c1ccccc1)c1nn(CCO)c(N)c1C#N | 1.0 | -3.3 | 119.9* | 24.5 | 110.1 | 1.12 | 90.7* | /
COc1ccc(-c2sc3cc4c(cc3c2C#CC2(O)CCCCC2)OCO4)cc1 | / | / | 96.3* | / | / | / | 81.0* | 62.6*
CCOc1ccccc1Nc1nc(N)nc(CSc2nccc(C)n2)n1 | -0.1 | 8.6 | 81.5* | -7.3 | 105.7 | 0.96 | 70.0* | 59.9*
COc1ccc(N=c2oc3ccc(OC)cc3cc2-c2nc3ccccc3[nH]2)cc1 | -1.4 | 5.0 | 23.9 | 4.5 | 127.1 | 2.63 | / | /
Cn1cc(C(=O)N/N=C/C(Br)=C/c2ccccc2)ccc1=O | 0.1 | -6.3 | 116.3* | -84.7 | 92.6 | 0.99 | 143.4* | 10.9*
O=S(=O)(Nc1ncnc2sc3c(c12)CCC3)c1cc(F)ccc1F | 1.7 | 11.2 | 26.8 | / | / | / | / | /
CCc1nnc2n1N=C(c1ccc(Cl)cc1)CS2 | / | / | 0.9 | / | / | / | / | /
O=C1COCC(=O)N1CCc1c[nH]c2ccccc12 | 0.5 | -11.9 | 83.2* | / | / | / | 108.2* | 12.0*
COc1cccc(-c2c(NC(=O)c3ccco3)oc3ccc(Cl)cc3c2=O)c1 | / | / | 103.6* | / | / | / | 84.4* | 56.7*
CC(C)c1ccc(OCC(=O)NC2CC(C)(C)NC(C)(C)C2)c(Br)c1 | / | / | 0.9 | / | / | / | / | /
COc1cccc(Nc2nc(-c3sc(C)nc3C)cs2)c1 | / | / | 22.5 | / | / | / | / | /
CCc1ccc2[nH]c3nc(N/N=C/c4ccc(O)cc4O)nnc3c2c1 | / | / | 83.3* | / | / | / | 89.7* | /
Cc1nc(N2CCOCC2)c2oc3ccccc3c2n1 | -1.1 | -2.5 | 99.5* | -5.6 | 97.2 | 1.06 | 92.3* | 24.2*
CCOc1ccc2[nH]c3c(NCCOC)ncnc3c2c1 | / | / | 84.8* | / | / | / | 116.3* | 39.1*
Cc1ccc2c(C(=O)CNc3nncs3)c(C)[nH]c2c1 | 1.9 | -0.6 | 106.0* | / | / | / | 35.7 | 16.9*
COC(=O)c1cc(C(=O)Nc2nnc(C3CC3)s2)cc([N+](=O)[O-])c1 | 0.5 | -3.1 | 80.8* | -10.8 | 100.9 | 1.24 | 83.0* | /
COc1ccccc1N1CCN(/N=C/c2cccc(Cl)c2)CC1 | / | / | -2.9 | / | / | / | / | /
SMILES | PERK inh | Mdm2 ligase inh | AHR act | APP 5'UTR act | STAT1 activator | NF-kB neuron act | AHR act confirm | PXR counter
CCOc1cc(/C=C/c2ccc3cccc([N+](=O)[O-])c3n2)ccc1O | -0.7 | -51.9 | 2.8 | 3.5 | 111.1 | 0.76 | / | /
CN1CCN(c2ccccc2NC(=O)c2cccc([N+](=O)[O-])c2)CC1 | 0.9 | / | 20.7 | 4.7 | 103.4 | / | / | /
COc1ccc2[nH]c(=O)c(CN(Cc3ccco3)Cc3nnnn3Cc3ccccc3)cc2c1 | -0.1 | -14.3 | -0.2 | -1.5 | 90.7 | 0.93 | / | /
O=C(Nc1ccccc1N1CCN(C(=O)c2ccc(Cl)cc2)CC1)c1cccc([N+](=O)[O-])c1 | / | / | 127.0* | / | / | / | 102.0* | 87.0*
Cc1ccc(C(=O)N(CC(=O)NC2CCCC2)c2ccccc2Cl)s1 | / | / | -1.0 | / | / | / | / | /
CCc1cc(/C(Cc2ccc3ccccc3n2)=N\O)c(O)cc1O | 0.3 | 0.0 | 88.5* | 8.9 | 99.9 | 1.1 | 55.1* | /
Cc1ccc(C)c(/C=C/C(=O)c2ccccc(=O)c2O)c1 | -0.1 | -16.4 | 4.2 | -37.5 | 76.0 | 1.03 | / | /
Cc1ccc(C(=O)NCCNC(=O)COc2ccccc2Cl)cn1 | / | / | -3.9 | / | / | / | / | /
CCCCCOc1ccc(Cn2ccnc2)cc1[N+](=O)[O-] | 0.6 | -5.2 | 101.1* | -1.0 | 104.2 | 1.01 | 75.2* | 53.1*
COc1cc2c(cc1OC)/C(=C/c1ccc(Br)cc1)C(=O)OC2 | -0.7 | 1.2 | 84.8* | 19.5 | 91.0 | 1.44 | 60.1* | 14.6*
COc1ccc(NC(=S)NNC(=O)c2cccnc2)cc1OC | -0.1 | -16.3 | 3.1 | 14.1 | 101.5 | 1.41 | / | /
CCc1ccc(C(=O)N2CCN(c3ccc(NC(=O)c4cccnc4)cc3)CC2)cc1 | / | / | -10.7 | / | / | / | / | /
S=c1[nH]nc(-c2ccccn2)n1/N=C/c1cccc2ccccc12 | -0.1 | -1.9 | 6.7 | 2.3 | 93.8 | 1.19 | / | /
Cc1cccc(OCc2nc(-c3cccnc3)no2)c1 | 0.6 | -8.1 | 7.4 | 0.1 | 110.4 | 0.7 | / | /
CNC(=S)N/N=C/c1c(C)cccc1Cl | 1.5 | -7.9 | -0.2 | / | / | / | / | /
O=C(NCc1ccccc1)C1CCCN(c2cnccn2)C1 (stereo unspecified) | / | / | 32.7 | / | / | / | / | /
CCn1c(C)cc(/C=C2\NC(=O)N(CC(=O)Nc3cccc(C)c3)C2=O)c1C | -0.5 | -3.2 | 80.1* | 1.9 | 94.6 | 1.11 | 77.6* | 15.9*
COc1ccc(CNC(=O)C2=CC(c3ccc(C)cc3)=NS(=O)(=O)N2C)cc1 | / | / | -2.1 | / | / | / | / | /
CCOc1ccc2[nH]c3c(NCCN(CC)CC)ncnc3c2c1 | / | / | 7.0 | / | / | / | / | /
COc1ccc2c(c1)O[C@H](c1ccc3c(c1)OCO3)[C@@H](O)C2=O | 1.2 | / | 86.7* | 8.4 | 103.4 | 1.53 | 94.8* | 26.1*
C/C(CC(=O)Nc1ccc(F)cc1)=N\NC(=O)c1ccccn1 | 0.4 | -11.6 | 3.3 | 91.2 | 126.1 | 1.27 | / | /
CN(C)CCNC(=O)c1sc2nc(-c3ccccc3)cc(C(F)(F)F)c2c1N | / | / | 90.9* | / | / | / | 100.2* | 10.8*
Cc1ccc(NCC(=O)N/N=C/c2cccc(Oc3ccccc3)c2)cc1 | -0.1 | -14.8 | 37.8 | 0.6 | 104.0 | 0.87 | / | /
